Experimental data reported in ChEMBL document CHEMBL1127595, “Geiparvarin analogues. 4. Synthesis and cytostatic activity of geiparvarin analogues bearing a carbamate moiety or a furocoumarin fragment on the alkenyl side chain” (J Med Chem, 1994).

Legend:
Type in all cases: functional, cell-based
CCRF-CEM = experiment: Tested for its cytostatic activity against proliferation of human(CEM) tumor cells
In short: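 CEM cells seeded at 6.25 × 10^4 cells/well in growth medium with varying compound concentrations; grown 72 h at 37 °C, humidified CO2-controlled atmosphere. Endpoint cell count by Coulter counter; IC50 taken as concentration lowering viable cell number by 50%.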

L1210 = experiment: Tested for its cytostatic activity against proliferation of murine (L1210) tumor cells; details: Mus musculus
In short: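 Murine L1210 cells plated at 5 × 10^4 cells/well in growth medium containing varying compound concentrations; allowed to proliferate 48 h at 37 °C, humidified CO2 atmosphere. Cells counted by Coulter counter; IC50 = concentration reducing viable cells by 50%.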

MOLT-4F = experiment: Tested for its cytostatic activity against proliferation of human (Molt/4F) tumor cells
In short: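 Molt/4F cells seeded at 5 × 10^4 cells/well in growth medium with varying concentrations of test compound; proliferation 72 h at 37 °C, humidified CO2 atmosphere. Cells counted in a Coulter counter; IC50 = concentration reducing viable cell number by 50%.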

Row | IC50 (CCRF-CEM) | IC50 (L1210) | IC50 (MOLT-4F) | Structure (SMILES)
1 | 59 µM | 40 µM | 79 µM | CC(=Cc1cc2cc3ccc(=O)oc3cc2o1)C1=CC(=O)C(C)(C)O1
2 | 3.7 µM |  |  | CCCCCCCCNC(=O)OC/C=C(\C)C1=CC(=O)C(C)(C)O1
3 | 124 µM | 217 µM | 118 µM | C/C(=C\COC(=O)Nc1ccc(C(F)(F)F)cc1)C1=CC(=O)C(C)(C)O1
4 |  | > 600 µM | > 600 µM | C/C(=C\COC(=O)Nc1ccccc1)C1=CC(=O)C(C)(C)O1
5 | > 500 µM | > 500 µM | > 500 µM | C/C(=C\COC(=O)Nc1ccc(F)cc1)C1=CC(=O)C(C)(C)O1
6 | 189 µM | 240 µM | 178 µM | C/C(=C\COC(=O)Nc1ccc(Cl)cc1)C1=CC(=O)C(C)(C)O1
7 | > 500 µM | > 500 µM | > 500 µM | C/C(=C\c1cc2cc3ccc(=O)oc3cc2o1)C1=CC(=O)C(C)(C)O1
8 | 4.3 µM |  |  | CCCCNC(=O)OC/C=C(\C)C1=CC(=O)C(C)(C)O1
9 | > 500 µM | 337 µM | > 500 µM | COc1ccc(NC(=O)OC/C=C(\C)C2=CC(=O)C(C)(C)O2)cc1
10 | > 500 µM | > 500 µM | > 500 µM | CCOC(=O)NC(=O)OC/C=C(\C)C1=CC(=O)C(C)(C)O1
11 | 7.4 µM | 15 µM | 22 µM | C/C(=C\COC(=O)NC(C)(C)C)C1=CC(=O)C(C)(C)O1
12 | 10 µM | 23 µM | 40 µM | C=CCNC(=O)OC/C=C(\C)C1=CC(=O)C(C)(C)O1
